Data on 17 compounds can be found in ChEMBL document CHEMBL1156688, “Synthesis and biological activities of a series of 4,5-diaryl-3-hydroxy-2(5H)-furanones” (Eur J Med Chem, 2008).

The nature of assay [1]: DPPH radical scavenging activity assessed as ratio of drug concentration to DPPH concentration producing 50% decrease in DPPH after 5 mins. The format is functional. Summed up: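 DPPH decay was followed spectrophotometrically at 515 nm, read every 0.02 min, starting from about […] DPPH. ECR50 is the ratio of antioxidant to DPPH concentration giving a 50% fall in DPPH; the methods state 6 min of reaction. Trolox and ascorbic acid served as references.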

Assay [2] is described as follows: Antioxidant activity assessed as inhibition of peroxynitrite-induced evans blue bleaching at 50 uM. The class given is functional. Further details: scale not given: the % may be the effect or the level left. Summed up: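 Room-temperature assay in 50 mM phosphate-buffered saline, pH 7.4, containing 0.1 mM diethylenetriaminepentaacetic acid, 90 mM NaCl and 5 mM KCl. Test compound, Evans Blue ([…] as printed) and peroxynitrite ([…] as printed) were mixed rapidly. Bleaching was read at 608 nm. Blanks held DMF alone or peroxynitrite degraded for 5 min.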

Assay [3] deals with T1, Polyunsaturated fatty acid 5-lipoxygenase (Homo sapiens) (UniProt P09917).
T1 sequence (whole entry): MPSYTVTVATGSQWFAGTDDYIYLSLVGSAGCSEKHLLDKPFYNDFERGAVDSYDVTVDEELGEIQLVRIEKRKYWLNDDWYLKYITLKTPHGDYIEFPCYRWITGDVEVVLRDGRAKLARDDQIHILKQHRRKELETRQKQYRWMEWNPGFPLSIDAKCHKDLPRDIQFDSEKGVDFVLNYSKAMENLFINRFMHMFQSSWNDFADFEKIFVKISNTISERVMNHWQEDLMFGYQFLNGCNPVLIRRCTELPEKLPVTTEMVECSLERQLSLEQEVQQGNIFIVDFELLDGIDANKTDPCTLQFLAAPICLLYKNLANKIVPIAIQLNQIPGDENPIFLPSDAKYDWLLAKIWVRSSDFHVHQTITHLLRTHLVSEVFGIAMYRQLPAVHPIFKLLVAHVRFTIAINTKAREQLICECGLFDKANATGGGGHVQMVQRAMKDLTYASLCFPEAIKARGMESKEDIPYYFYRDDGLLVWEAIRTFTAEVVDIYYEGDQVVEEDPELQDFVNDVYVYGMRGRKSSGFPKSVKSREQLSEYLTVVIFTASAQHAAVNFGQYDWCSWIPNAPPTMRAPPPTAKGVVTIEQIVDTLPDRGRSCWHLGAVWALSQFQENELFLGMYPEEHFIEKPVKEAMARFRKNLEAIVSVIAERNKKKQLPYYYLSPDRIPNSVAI
Put plainly: Inhibition of 5LOX in human whole blood assessed as inhibition of calcium ionophore A-stimulated 5-HETE production at 10 uM. Further details: scale not given: the % may be the effect or the level left. The format is tissue-based. The essentials: (§1)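 Fresh heparinized blood from normal volunteers, in 1 mL aliquots, was preincubated 15 min at 37 °C with compound or DMSO vehicle. It was then stimulated with calcium ionophore A23187 for 30 min at 37 °C. Eicosanoids were extracted into ethyl acetate, dried under nitrogen and redissolved in mobile phase. 5-HETE was quantified by reversed-phase HPLC with UV detection.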

Assay [4] deals with T1, Polyunsaturated fatty acid 5-lipoxygenase (Homo sapiens). Description: Inhibition of 5LOX in human whole blood assessed as inhibition of calcium ionophore A-stimulated 5-HETE production at 100 uM. The class given is tissue-based. Further details: scale not given: the % may be the effect or the level left. Summed up: as §1
The target in assay [5] is Human immunodeficiency virus type 1 integrase (Human immunodeficiency virus 1, UniProt Q7ZJM1). Description: Inhibition of HIV1 integrase. Summed up:
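Wild-type HIV-1 integrase (1 pmol) was tested in a 3′-processing reaction with 0.025 pmol labelled U5A/U5B double-stranded DNA substrate. Buffer was 20 mM Hepes pH 7.2, 10 mM MgCl2, 25 mM NaCl and 1 mM DTT. Oligonucleotides were gel-purified on 18% denaturing acrylamide/urea.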

Assay [6] has as its target Prostaglandin G/H synthase 1 (Homo sapiens) (UniProt P23219). Put plainly: Inhibition of COX1 at 100 uM.
The test system of assay [7] is PC-3. Description: Antiproliferative activity against human PC3 cells at 10 uM after 72 hrs by MTT assay. The class given is functional. The note with it: PC-3, 72 h. The essentials:
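PC3 cells were grown in RPMI 1640 with 10% fetal calf serum at 37 °C under 5% CO2. They were plated at 1.8 × 10^4 cells/well and grown 3 days, then serum-starved 24 h to synchronize. Compounds were added in medium with less than 0.1% DMSO. Growth was estimated by colorimetric MTT after 72 h.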
In general terms: Tetrazolium assays rely on reduction of a dye to a coloured formazan, in cell work by metabolically active cells.

The test system of assay [8] is PC-3. Description: Antiproliferative activity against human PC3 cells after 72 hrs by MTT assay. The note with it: PC-3, 72 h.

Chain of Human immunodeficiency virus type 1 integrase (Q7ZJM1 whole entry): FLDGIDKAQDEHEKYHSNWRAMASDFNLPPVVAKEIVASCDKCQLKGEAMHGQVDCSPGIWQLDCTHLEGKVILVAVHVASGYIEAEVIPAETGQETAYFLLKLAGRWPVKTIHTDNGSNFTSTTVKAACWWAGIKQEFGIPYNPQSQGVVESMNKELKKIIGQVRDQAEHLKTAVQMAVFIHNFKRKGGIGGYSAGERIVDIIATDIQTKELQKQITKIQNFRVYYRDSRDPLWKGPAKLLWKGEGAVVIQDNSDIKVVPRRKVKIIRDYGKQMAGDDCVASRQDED

As for `O=C1OC(c2ccc(F)cc2)C(c2ccc(O)cc2)=C1O` (configuration not stated), in assay [1], the Ratio is 0.27. Moreover, the Activity in assay [2] was found to be 46.5%; in assay [3], 0%; in assay [4], 16.4%. For the same compound, the half-inhibitory concentration (IC50) (usually the concentration at which inhibition is half-maximal) in assay [5] was over 300 µM. The inhibition (as a rule, the change of the read-out against control, counted positive when it falls) in assay [6] came to 16.4%.

On to `O=C1OC(c2ccc(OCc3ccccc3)cc2)C(c2ccc(F)cc2)=C1O` (configuration not stated), for which the Activity in assay [2] and in assay [3] was 0% each time. In assay [5], the IC50 is over 300 µM.

As to `O=C1OC(c2ccc(OCc3ccccc3)cc2)C(c2ccc(O)cc2)=C1O` (configuration not stated), the Ratio in assay [1] was found to be 0.3. In addition, the Activity in assay [2] and in assay [3] was 0% in each case. The compound also gave an IC50 in assay [5] of over 300 µM.

On to `O=C1OC(c2ccc(O)cc2)C(c2ccc(F)cc2)=C1O` (configuration not stated), for which the Activity in assay [2], in assay [3] and in assay [4] was 0% throughout. In assay [5], this compound registered an IC50 of 300 µM. Also, in the assay with PC-3 [7], 10 µM produced 31% inhibition.

Regarding `O=C1OC(c2cc(OCc3ccccc3)cc(OCc3ccccc3)c2)C(c2ccc(O)cc2)=C1O` (configuration not stated), the Ratio in assay [1] was 0.65. Further, the Activity worked out at 10.4% in assay [2] and 32% in assay [3]. In assay [5], this compound gave a 50% inhibitory concentration (IC50) of over 300 µM.

`O=C1OC(c2ccc(OCc3ccccc3)c(OCc3ccccc3)c2)C(c2ccc(O)cc2)=C1O` (configuration not stated): in assay [1], the Ratio stood at 0.71. The Activity in assay [2] was found to be 4.9%; in assay [3], 12.7%. The compound further came in with an IC50 in assay [5] of 1 µM.

Consider `O=C1OC(c2cc(OCc3ccccc3)cc(OCc3ccccc3)c2)C(c2ccc(F)cc2)=C1O` (configuration not stated), for which the Activity in assay [2] and in assay [3] was 0% in each case. For the same compound, the IC50 in assay [5] was 30 µM.

For `O=C1OC(c2cc(O)cc(O)c2)C(c2ccc(F)cc2)=C1O` (configuration not stated), the Activity in assay [2] was found to be 40.9%; in assay [3], 0%; in assay [4] it was 10.7%. In assay [5], the IC50 was 92 µM. In the assay on PC-3 [7], this compound returned an inhibition at 10 µM of 0%.

`O=C1OC(c2ccc(O)cc2)C(c2ccc(O)cc2)=C1O` (configuration not stated): the Ratio in assay [1] is 0.32. Further, the Activity was determined as 44.9% in assay [2], 0% in assay [3] and 27.8% in assay [4]. Further, in assay [5], the IC50 came out at 220 µM. Besides, in the assay with PC-3 [7], testing at 10 µM gave an inhibition of 0%.

`O=C1OC(c2ccc(O)c(O)c2)C(c2ccc(O)cc2)=C1O` (configuration not stated): the Ratio in assay [1] came out at 0.25. The Activity in assay [2] was determined as 92%; in assay [3], 35.4%; in assay [4], 79.5%. In assay [5], this compound showed an IC50 of 9.2 µM. Besides, the inhibition at 10 µM in the assay with PC-3 [7] was 20%.

With `Cc1c(C)c2c(c(C)c1O)CCC(C)(C(=O)O)O2` (configuration not stated), the Ratio in assay [1] amounted to 0.26. The Activity in assay [2] worked out at 90%.

Turning to `O=C1OC(c2cc(O)cc(O)c2)C(c2ccc(O)cc2)=C1O` (configuration not stated), in assay [1], the Ratio was 0.47. Further, the values for the Activity in assay [2], in assay [3] and in assay [4] were 33.1%, 0% and 11.6%, respectively. This compound came in with a concentration for half-maximal inhibition (IC50) in assay [5] of 22 µM. Besides, at 10 µM the inhibition in the assay on PC-3 [7] was 39%.

In the case of `O=C1OC(c2ccccc2)C(c2ccc(O)cc2)=C1O` (configuration not stated), in assay [1], the Ratio is 0.49. In addition, the Activity in assay [2] was 29.4%; in assay [3], 0%; in assay [4], 18.6%. In assay [5], the IC50 was over 300 µM. In addition, the inhibition in assay [6] stood at 32.9%.

`Cc1ccc(-c2cc(C(F)(F)F)nn2-c2ccc(S(N)(=O)=O)cc2)cc1` [CELECOXIB] had an IC50 in the assay with PC-3 [8] of 48 µM.

Take `O=C1OCC(c2ccc(O)cc2)=C1O`: in assay [5], half-maximal inhibition (IC50) was put at 3.6 µM.

Take `O=C1OC(c2ccc(OCc3ccccc3)c(OCc3ccccc3)c2)C(c2ccc(F)cc2)=C1O` (configuration not stated): the Activity in assay [2] and in assay [3] was 0% throughout. In assay [5], this compound registered an IC50 of 10 µM.

For the compound `O=C1O[C@H]([C@@H](O)CO)C(O)=C1O`, in assay [1], the Ratio was determined as 0.26. Moreover, the Activity in assay [2] came out at 83.6%.
